According to ChEMBL document CHEMBL1240491, “In vitro anticancer screening and radiosensitizing evaluation of some new quinolines and pyrimido[4,5-b]quinolines bearing a sulfonamide moiety” (Eur J Med Chem, 2010):

Experiments:
MCF7 [1] = experiment: Anticancer activity against human MCF7 cells assessed as survival fraction at 10 uM after 48 hrs by SRB assay; assay type: functional
Summary of the method: (§1)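 Unirradiated MCF7 monolayers attached for 24 h after plating at 10⁴ cells/well, then exposed to a range of compound concentrations (dissolved in DMSO) with replicate wells per concentration. Incubated 48 h at 37 °C under 5% CO₂. Sulforhodamine B assay: fixation, 30 min 0.4% SRB/1% acetic acid, four acid washes, Tris-EDTA elution, colorimetric reading. Surviving fraction given as mean ± standard error.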

MCF7 [2] = experiment: Anticancer activity against human MCF7 cells assessed as survival fraction at 25 uM after 48 hrs by SRB assay; assay type: functional; summary of the method: as §1
MCF7 [3] = experiment: Anticancer activity against human MCF7 cells assessed as survival fraction at 50 uM after 48 hrs by SRB assay; assay type: functional; summary of the method: as §1
MCF7 [4] = experiment: Anticancer activity against human MCF7 cells assessed as survival fraction at 100 uM after 48 hrs by SRB assay; assay type: functional; summary of the method: as §1
MCF7 [5] = experiment: Anticancer activity against human MCF7 cells assessed as survival fraction after 48 hrs by SRB assay; assay type: functional, cell-based; conditions: MCF7, 48 h; summary of the method: as §1
MCF7 [6] = experiment: Anticancer activity against 8 Gy irradiated human MCF7 cells assessed as survival fraction at 10 uM after 48 hrs by SRB assay; assay type: functional
Summary of the method: (§2)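 MCF7 cells seeded at 10⁴ cells/well for 24 h, then given test compound (DMSO solution; 10, 25, 50 or 100 in the concentration series) plus a single 8 Gy γ-irradiation. Incubated 48 h, 37 °C, 5% CO₂. SRB readout: fix, stain 30 min with 0.4% SRB in 1% acetic acid, wash, solubilize in Tris-EDTA, read on ELISA reader. Surviving fraction is the mean of three values ± SE.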

MCF7 [7] = experiment: Anticancer activity against 8 Gy irradiated human MCF7 cells assessed as survival fraction at 25 uM after 48 hrs by SRB assay; assay type: functional; summary of the method: as §2
MCF7 [8] = experiment: Anticancer activity against 8 Gy irradiated human MCF7 cells assessed as survival fraction at 50 uM after 48 hrs by SRB assay; assay type: functional; summary of the method: as §2
MCF7 [9] = experiment: Anticancer activity against 8 Gy irradiated human MCF7 cells assessed as survival fraction at 100 uM after 48 hrs by SRB assay; assay type: functional; summary of the method: as §2
MCF7 [10] = experiment: Anticancer activity against 8 Gy irradiated human MCF7 cells assessed as survival fraction after 48 hrs by SRB assay; assay type: functional, cell-based; conditions: MCF7, light or radiation study; summary of the method: as §2

SMILES	Activity (MCF7 [1])	Activity (MCF7 [2])	Activity (MCF7 [3])	Activity (MCF7 [4])	IC50 (MCF7 [5])	Activity (MCF7 [6])	Activity (MCF7 [7])	Activity (MCF7 [8])	Activity (MCF7 [9])	IC50 (MCF7 [10])
Cc1nc2c(c(=O)[nH]1)C(c1ccc(Cl)cc1)C1=C(CC(C)(C)CC1=O)N2c1ccc(S(N)(=O)=O)cc1 (stereo not drawn)	0.976	0.721	0.45	0.557	85.9 µM					
CC1(C)CC(=O)C2=C(C1)N(c1ccc(S(N)(=O)=O)cc1)C(N1C(=O)CCC1=O)=C(C#N)C2c1ccc(Cl)cc1 (stereo not drawn)	0.93	0.813	0.584	0.549	95.2 µM					
CC(=O)NC1=C(C#N)C(c2ccc(Cl)cc2)C2=C(CC(C)(C)CC2=O)N1c1ccc(S(N)(=O)=O)cc1 (stereo not drawn)	0.948	0.779	0.446	0.324	64.5 µM	0.427	0.503	0.31	0.137	33.1 µM
CC1(C)CC(=O)C2=C(C1)N(c1ccc(S(N)(=O)=O)cc1)c1ncnc(N=C=S)c1C2c1ccc(Cl)cc1 (stereo not drawn)	0.972	0.721	0.419	0.515	79.6 µM					
CCNC(=S)NC1=C(C#N)C(c2ccc(Cl)cc2)C2=C(CC(C)(C)CC2=O)N1c1ccc(S(N)(=O)=O)cc1 (stereo not drawn)	0.916	0.837	0.594	0.561	99.6 µM					
CC1(C)CC(=O)C2=C(C1)N(c1ccc(S(N)(=O)=O)cc1)c1ncnc(Cl)c1C2c1ccc(Cl)cc1 (stereo not drawn)	0.843	0.696	0.476	0.546	86.5 µM					
CC1(C)CC(=O)C2=C(C1)N(c1ccc(S(N)(=O)=O)cc1)c1nc[nH]c(=S)c1C2c1ccc(Cl)cc1 (stereo not drawn)	0.927	0.91	0.884	0.814	> 100 µM					
CC(=O)CC(=O)NC1=C(C#N)C(c2ccc(Cl)cc2)C2=C(CC(C)(C)CC2=O)N1c1ccc(S(N)(=O)=O)cc1 (stereo not drawn)	0.897	0.82	0.648	0.549	> 100 µM					
CC1(C)CC(=O)C2=C(C1)N(c1ccc(S(N)(=O)=O)cc1)c1nc(CC#N)[nH]c(=O)c1C2c1ccc(Cl)cc1 (stereo not drawn)	0.971	0.901	0.774	0.525	> 100 µM					
CC1(C)CC(=O)C2=C(C1)N(c1ccc(S(N)(=O)=O)cc1)C(N)=C(C1=NCCN1)C2c1ccc(Cl)cc1 (stereo not drawn)	0.939	0.763	0.568	0.621	> 100 µM					
CC1(C)CC(=O)C2=C(C1)N(c1ccc(S(N)(=O)=O)cc1)c1nc[nH]c(=O)c1C2c1ccc(Cl)cc1 (stereo not drawn)	0.891	0.676	0.499	0.468	76.8 µM					
CCO/C=N/C1=C(C#N)C(c2ccc(Cl)cc2)C2=C(CC(C)(C)CC2=O)N1c1ccc(S(N)(=O)=O)cc1 (stereo not drawn)	0.803	0.551	0.498	0.607	97.2 µM					
CC1(C)CC(=O)C2=C(C1)N(c1ccc(S(N)(=O)=O)cc1)c1ncnc(N)c1C2c1ccc(Cl)cc1 (stereo not drawn)	0.886	0.612	0.495	0.602	96.6 µM					
CCOC(=O)Cn1cnc2c(c1=O)C(c1ccc(Cl)cc1)C1=C(CC(C)(C)CC1=O)N2c1ccc(S(N)(=O)=O)cc1 (stereo not drawn)	0.954	0.88	0.653	0.563	> 100 µM					
CC1(C)CC(=O)C2=C(C1)N(c1ccc(S(N)(=O)=O)cc1)c1ncnc(NN)c1C2c1ccc(Cl)cc1 (stereo not drawn)	0.94	0.788	0.672	0.358	76 µM					
CC1(C)CC(=O)C2=C(C1)N(c1ccc(S(N)(=O)=O)cc1)c1nc(CCl)[nH]c(=O)c1C2c1ccc(Cl)cc1 (stereo not drawn)	0.914	0.775	0.731	0.625	> 100 µM					
CC1(C)CC(=O)C2=C(C1)N(c1ccc(S(N)(=O)=O)cc1)C(N)=C(C(N)=O)C2c1ccc(Cl)cc1 (stereo not drawn)	0.922	0.662	0.445	0.452	71.9 µM	0.653	0.517	0.281	0.282	44.4 µM
COc1cccc2c1C(=O)c1c(O)c3c(c(O)c1C2=O)C[C@@](O)(C(=O)CO)C[C@@H]3O[C@H]1C[C@H](N)[C@H](O)[C@H](C)O1 [DOXORUBICIN]	0.721		0.461	0.494						
CC1(C)CC(=O)C2=C(C1)N(c1ccc(S(N)(=O)=O)cc1)C(N)=C(C#N)C2c1ccc(Cl)cc1 (stereo not drawn)	0.915	0.612	0.429	0.484	72.9 µM					
CC1(C)CC(=O)C2=C(C1)N(c1ccc(S(N)(=O)=O)cc1)C(NC(=O)CCl)=C(C#N)C2c1ccc(Cl)cc1 (stereo not drawn)	0.986	0.736	0.523	0.502	84.3 µM					
CC(=O)N(C(C)=O)C1=C(C#N)C(c2ccc(Cl)cc2)C2=C(CC(C)(C)CC2=O)N1c1ccc(S(N)(=O)=O)cc1 (stereo not drawn)	0.895	0.773	0.504	0.414	72.1 µM					
